KCNQ1 pot = potentiators or activators of human KCNQ1 potassium channel; P51787; CHO-K1 KCNQ1, thallium flux FluxOR fluorescence; active compounds read high; B-score at 10 µM; 0.35% of 310,000 active; AID 2648;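 active means fluorescence ratio B-score, a plate-corrected score, at least three library SD, with initial intensity B-score within 5 SD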
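System: CHO-K1 cells stably expressing KCNQ1 / Medium: assay buffer for compound exposure, DMSO matched across wells / Reagent: thallium- and potassium-containing depolarizing buffer / Compound: one concentration, matched DMSO / Incubation: 20 min compound pretreatment at room temperature / Measured by: kinetic FluxOR fluorescence, 10 s baseline plus 110 s post-stimulus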
KCNK9 inh = blocks the human KCNK9 two-pore domain potassium channel; Q9NPC2; AID 488922; HEK293 KCNK9, FluxOR thallium flux fluorescence; active compounds read low; B-score at 10 µM; 1.2% of 310,000 active;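 active means ratio B-score over 3 SD below the library mean, with starting fluorescence within 5 SD of its mean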;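 further: negative B-score means less thallium flux so channel inhibition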
KCNK3 block = human KCNK3 channel inhibition, primary screen; O14649; CHO-KCNK3 thallium flux, FluxOR fluorescence; active compounds read low; B-score at 10 µM; 0.84% of 340,000 active;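 active means B-score under library mean minus 4 SD, starting fluorescence ratio at most library mean plus 5 SD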;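 further: more negative B-score means stronger inhibition of thallium flux through KCNK3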
Target sequence (O14649 whole entry, looked up): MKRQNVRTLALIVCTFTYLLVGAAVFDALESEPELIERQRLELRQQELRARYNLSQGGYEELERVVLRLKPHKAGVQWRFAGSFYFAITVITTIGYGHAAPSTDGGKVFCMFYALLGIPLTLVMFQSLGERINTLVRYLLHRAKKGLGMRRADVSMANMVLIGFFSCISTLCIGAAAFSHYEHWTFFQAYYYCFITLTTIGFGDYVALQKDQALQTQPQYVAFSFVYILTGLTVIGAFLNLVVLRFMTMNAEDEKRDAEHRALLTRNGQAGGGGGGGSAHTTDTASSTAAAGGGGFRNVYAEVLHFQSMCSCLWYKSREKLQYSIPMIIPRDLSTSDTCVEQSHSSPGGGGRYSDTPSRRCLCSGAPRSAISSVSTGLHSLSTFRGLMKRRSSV
KCNQ1 block = inhibitors of human KCNQ1 potassium channel; 1.3% of 310,000 active; B-score at 10 µM; CHO-K1 KCNQ1, FluxOR thallium flux fluorescence; active compounds read high;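 active means compounds whose thallium flux B-score, printed positive for inhibition, exceeds three library SD while starting fluorescence stays within three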;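 further: channel opened by potassium depolarization with thallium stimulus after 20 min compound exposure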
KCC2 mod = modulates chloride dependent transport by human KCC2; AID 1456; KCC2 cells, thallium flux FluoZin-2 fluorescence; B-score of Tl+ flux slope (higher = more flux/activation; lower = inhibition) at 10 µM; 2.2% of 190,000 active; Q9H2X9;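 active means thallium flux slope and its plate-corrected score both differing from the plate sample mean at a set confidence after two filtering rounds, in either direction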;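 further: slope of fluorescence scaled to starting intensity during 10 to 20 s after thallium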
hERG protect = hERG (human) protection from proarrhythmic block. Q12809. CHO-hERG, FluxOR thallium flux, dofetilide IC70 present. activation (rescue from dofetilide block), less the hit threshold, % at 10 µM. 0.51% of 310,000 active. AID 1511;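 active means activation above the mean of controls blocked by dofetilide plus 5 SD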;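 further: thallium influx through hERG after potassium depolarization seen as dye fluorescence rise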
Starred values were filed as active, the others as inactive; i = inactive; x = no result given. Shown are actives, neighbours in structure and some others; about 4.1% of the full set was active somewhere.

SMILES | KCNQ1 pot | KCNK9 inh | KCNK3 block | KCNQ1 block | KCC2 mod | hERG protect
COc1cccc(-c2nnc(NC(=O)c3ccc(Cl)s3)o2)c1 | i | i | i | i | 151* | -1
C=CCNC(=O)c1n[nH]c2c1CC(C(C)(C)CC)CC2 (stereo not given) | x | x | i | x | x | x
Cn1cc(C(=O)C(=O)N2CCCCC2)c2ccccc21 | x | x | i | x | x | x
Cc1ccc2nsnc2c1S(=O)(=O)Nc1cccc2nsnc12 | 11* | i | i | i | x | 5.2*
CCCOc1cccc(-c2cc(C(=O)N/N=C/c3cccnc3)c3ccccc3n2)c1 | i | i | i | 9* | x | -30
Cc1ccc(S(=O)(=O)NC(C(=O)Oc2ccc3c(C(F)(F)F)cc(=O)oc3c2)c2ccccc2)cc1 (stereo not given) | i | i | i | 6* | -0.054 | -12
Cn1cccc1/C=N/n1c(-c2ccc(Cl)cc2)n[nH]c1=S | i | i | i | i | x | -7
CCOc1cc(N2CCOCC2)c(OCC)cc1NC(=O)COc1cccc(CC)c1 | x | x | i | x | x | x
Cc1nc(NN)nc(NCc2ccccc2)n1 | i | i | i | i | x | 7.1*
O=C(Nc1ccc(Br)cc1Cl)Nn1cnnc1 | i | i | i | i | -0.49 | 6.2*
CCN(C(=O)CN1C(=O)S/C(=C\C=C\c2ccccc2)C1=O)C1CCS(=O)(=O)C1 (stereo not given) | i | i | i | i | x | -10
O=c1c2cccnc2[nH]c(=S)n1Cc1ccccc1 | i | i | i | i | 5.5* | -9
Cc1c(O)ccc2cc(S(=O)(=O)c3ccccc3)c(=O)oc12 | i | i | i | 11* | x | -11
CCOC(=O)c1c(S(=O)(=O)N2CCC(C)CC2)c(C)n(C)c1C | i | i | i | i | x | -6
CC1(C)CC(=O)C2=C(C1)NC1=C(C(=O)c3ccccc31)C2c1cc([N+](=O)[O-])ccc1O (stereo not given) | i | i | i | 6* | -0.2 | -13
Cc1ccc(-c2n[nH]c(=S)n2/N=C\c2ccco2)cc1 | i | i | i | i | 2.2 | -5
O=C(c1ccc(N2CCCC2=O)cc1)N1CCN(c2cccc(C(F)(F)F)c2)CC1 | x | x | i | x | x | x
CCOC(=O)/C(=N\Nc1ccccc1Cl)N1CCN(C)CC1 | i | i | i | i | -0.22 | -6
O=C(c1cc(COc2ccc(F)cc2F)on1)N1CCN(C2CCCC2)C(=O)C1 | i | i | i | i | x | -5
CCOC(=O)CSc1nnc(CNc2ccc(Cl)cc2)n1Cc1ccccc1 | i | i | i | 8* | -3.2 | -15
CC1CCCCC1NC(=O)C(Cc1ccccc1)NS(=O)(=O)c1cccs1 (stereo not given) | i | i | i | i | x | -9
O=C(CCNC(=O)c1ccco1)Nc1nc2ccccc2s1 | x | x | i | x | x | x
CC(C)C(OC(=O)C1=Cc2ccccc2OC1)C(=O)NCC1CCCO1 (stereo not given) | x | x | i | x | x | x
CCOC(=O)c1c(C)oc2c1c(C(c1cccnc1)N1CCCCC1)c(O)c1ccccc12 (stereo not given) | i | i | i | 6* | -0.027 | -7
Cc1ccc(CN(CC(=O)NCCc2ccccc2)C(=O)c2csnn2)cc1 | i | i | i | i | x | -6
O=C(NC(=S)NCc1ccc(-c2nc3ccccc3s2)cc1)c1ccco1 | i | i | i | i | 6.4* | 5.5*
CC1Cc2ccccc2N1C(=S)NC(=O)c1ccc(Cl)cc1Cl (stereo not given) | 24* | i | i | i | 51* | 32*
O=C(NCc1ccncc1)c1cc(C(=O)C2CCCCC2)c[nH]1 | i | i | i | i | -0.63 | 6.2*
CCOc1ccc(CCN2C(=S)N([C@@H](CC(C)C)CN3CCCC3CN3C(=S)NC[C@@H]3CC(C)C)C[C@@H]2Cc2ccccc2)cc1 (stereo not given in full) | x | x | i | x | x | x

Assay outcomes (PubChem)
